Source: ChEMBL document CHEMBL4373680, “Small antibacterial molecules highly active against drug-resistant Staphylococcus aureus” (Medchemcomm, 2019)
Active and inactive are the calls of the source. No cut-off for these calls is given here.

Tests used:
Staphylococcus aureus [1] = assay: Antibacterial activity against Staphylococcus aureus ATCC 33591 using compound preincubated with human 50% plasma for 3 hrs and measured after 24 hrs by tecan-plate reader analysis; assay type: functional
In short: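 Compound mixed 1:1 with human plasma, human serum or mouse liver homogenate (50%) and held 3 h at 37 °C. Saline and PBS incubations served as controls. Mixtures two-fold diluted (saline for plasma/serum, PBS for homogenate), then MRSA ATCC33591 (~10⁵ CFU/mL in MHB) added.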

Staphylococcus aureus [2] = assay: Antibiofilm activity against Staphylococcus aureus R3545 assessed as bacterial cell viability by measuring log reduction in bacterial colony forming units at 16 ug/ml incubated for 24 hrs followed by plating on agar plate for 24 hrs; assay type: functional
In short: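 Mid-log MRSA diluted to 10⁵ CFU/mL in nutrient broth with 1% glucose and 1% NaCl. Biofilms grown on glass coverslips 24 h at 37 °C, static. PBS-washed biofilms treated with compound in biofilm medium 24 h at 37 °C, static; medium-only control. Cells detached with trypsin-EDTA (1:4 in saline) for 15 min, ten-fold diluted, plated on NB agar 24 h; viable counts compared with untreated.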

[3] = Hemolytic activity in human erythrocytes after 1 hr; assay type: ADME, cell-based, Erythrocyte
In short: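 Heparinized donor blood. Erythrocytes washed three times in PBS and resuspended to 5 vol%, then mixed 3:1 with compound serially diluted in water. Incubated 1 h at 37 °C and centrifuged. Supernatant A540 read; % hemolysis relative to water and 0.1 vol% Triton-X controls.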

Acinetobacter baumannii = assay: Antibacterial activity against Acinetobacter baumannii MTCC 1425 after 24 hrs by tecan plate reader analysis; assay type: functional; details: MTCC 1425, 24 h
In short: (§1)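 Broth microdilution MIC. Glycerol stocks grown on MacConkey agar 24 h at 37 °C, then a single colony in nutrient broth 6 h to mid-log (~10⁸ CFU/mL). Cells diluted to 10⁵ CFU/mL in Mueller Hinton broth and added to two-fold compound dilutions. Incubated 24 h at 37 °C, OD600 read. Triplicate wells, experiment run twice.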

Staphylococcus aureus [4] = assay: Induction of membrane permeabilization in Staphylococcus aureus R3545 assessed as increase in fluorescence intensity measured upto 28 mins by propidium iodide staining based fluorescence spectroscopic technique; assay type: functional, organism-based
In short: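 Mid-log MRSA washed in 5 mM HEPES and resuspended in 1:1 HEPES (5 mM) and glucose (5 mM). Propidium iodide added at 10 µM final. Baseline fluorescence (ex 535/em 617 nm) read 4 min, compound in water added, read to 28 min. Water control; triplicates averaged.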

Staphylococcus aureus [5] = assay: Antibiofilm activity against Staphylococcus aureus R3545 assessed as reduction in biofilm biomass at 16 to 64 ug/ml incubated for 24 hrs followed by plating on agar plate for 24 hrs by crystal violet staining assay relative to control; assay type: functional
In short: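 Coverslip biofilms grown 24 h at 37 °C in nutrient broth with 1% glucose and 1% NaCl, then treated with compound for 24 h. PBS-washed and air-dried, stained with 0.1% w/v crystal violet for 5-10 min, washed, stain recovered in 95% ethanol, OD 522 nm read. Two experiments, mean with standard deviation.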

Staphylococcus aureus [6] = assay: Bactericidal activity against planktonic phase of methicillin-resistant Staphylococcus aureus R3545 assessed as log reduction in bacterial colony forming units at 32 ug/ml incubated for 12 hrs followed by plating on agar plate for 24 hrs by time-kill kinetic assay; assay type: functional
In short: (§2)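 Time-kill: 6 h mid-log culture diluted to 10⁵ CFU/mL in MHB, incubated at 37 °C with compound at […]; 0.9% saline control. Aliquots at 1, 2, 4, 6, 8 and 12 h ten-fold diluted in saline, plated on NB agar 24 h at 37 °C; colonies counted, log scale.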

Escherichia coli = assay: Antibacterial activity against Escherichia coli MTCC 443 after 24 hrs by tecan plate reader analysis; assay type: functional; details: MTCC 443, 24 h; in short: as §1
A549 = assay: Cytotoxicity against human A549 cells up to 128 ug/ml after 24 hrs by alamar blue assay; assay type: cell-based; details: a549, 24 h
In short: (§3)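 About 10⁴ cells/well in DMEM with 10% FBS. Medium replaced with two-fold compound dilutions and incubated 24 h at 37 °C, 5% CO₂. Alamar Blue added for a further 4 h, absorbance 570 nm (600 nm reference). Viability normalized to untreated and 0.1% Triton-X wells. Triplicates; sigmoidal fit gives the 50% viability concentration.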

Staphylococcus aureus [7] = assay: Antibacterial activity against Staphylococcus aureus ATCC 33591 assessed as increase in dead cells by measuring bright red fluorescence intensity at 32 ug/ml after 2 hrs by SYTO-9/propidium iodide staining based fluorescence microscopy analysis; assay type: functional, organism-based
In short: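 Mid-log cells (~10⁸ CFU/mL) pelleted and resuspended in 0.9% saline. Treated with 32 µg/mL compound for 2 h at 37 °C, pelleted and resuspended in saline. Stained with SYTO9 (3 µM) plus PI (15 µM) for 15 min in the dark, unbound dye removed, then imaged by fluorescence microscopy at 100×.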

Staphylococcus aureus [8] = assay: Antibacterial activity against methicillin-resistant Staphylococcus aureus R3889 clinical isolate after 24 hrs by tecan plate reader analysis; assay type: functional; details: R3889, 24 h
In short: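 Colony grown 24 h on NB agar at 37 °C, then 6 h in nutrient broth to mid-log (10⁸ CFU/mL by drop plating), diluted to 10⁵ CFU/mL in Mueller Hinton broth; added 9:1 to two-fold serial compound dilutions in MHB. Incubated 24 h, 37 °C; OD600 read. Triplicate per concentration, experiment run twice; MIC taken from the range of triplicate OD values.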

Staphylococcus aureus [9] = assay: Induction of membrane depolarization in Staphylococcus aureus R3545 assessed as increase in fluorescence intensity measured upto 28 mins by DiSC3 staining based fluorescence spectroscopic technique; assay type: functional, organism-based
In short: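 Mid-log MRSA washed in 5 mM HEPES pH 7.4 and resuspended in 1:1:1 HEPES (5 mM), glucose (5 mM) and KCl (100 mM). Loaded with DiSC3(5) at 2 µM final, 30 min in the dark. Baseline fluorescence (ex 622/em 670 nm) read 4 min, compound added, monitored to 28 min. Water control; triplicates averaged.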

Staphylococcus aureus [10] = assay: Bactericidal activity against planktonic phase of methicillin-resistant Staphylococcus aureus R3545 assessed as log reduction in bacterial colony forming units at 16 ug/ml incubated for 6 hrs followed by plating on agar plate for 24 hrs by time-kill kinetic assay; assay type: functional; in short: as §2
Staphylococcus aureus [11] = assay: Bactericidal activity against metabolically inactive stationary phase of methicillin-resistant Staphylococcus aureus R3545 assessed as bacterial killing at 32 ug/ml incubated for 6 hrs followed by plating on agar plate for 24 hrs by visual counting analysis relative to control; assay type: functional
[12] = Ratio of EC50 for dog MDCK cells to MIC for vancomycin-resistant Staphylococcus aureus clinical isolate 1; assay type: toxicity
Staphylococcus aureus [13] = assay: Bactericidal activity against metabolically inactive stationary phase methicillin-resistant Staphylococcus aureus ATCC 33591 assessed as log reduction in bacterial colony forming units at 32 ug/ml incubated for 6 hrs followed by plating on agar plate for 24 hrs by visual counting analysis; assay type: functional
[14] = Selectivity index, ratio of HC50 for human erythrocytes to MIC for methicillin-resistant Staphylococcus aureus ATCC 33591; assay type: toxicity; details: read-out: Selectivity Index
[15] = Selectivity index, ratio of HC50 for human erythrocytes to MIC for Escherichia coli MTCC 443; assay type: toxicity; details: read-out: Selectivity Index
MDCK = assay: Cytotoxicity against dog MDCK cells after 24 hrs by alamar blue assay; assay type: cell-based; details: Canis lupus familiaris; in short: as §3

## CCCCCCNC(=O)C[N+](C)(CCO)CCCCCCCCCCCC[N+](C)(CCO)CC(=O)NCCCCCC.O=C([O-])C(F)(F)F.O=C([O-])C(F)(F)F (centres undefined)
Staphylococcus aureus [1]
  MIC: 4 µg/mL
Staphylococcus aureus [2]
  Activity: >4 log10CFU/ml
[3]
  HC50 at 1 h: 577 µg/mL
Acinetobacter baumannii
  MIC: 64 µg/mL
Staphylococcus aureus [4]
  Activity: Dose-dependent effect
Staphylococcus aureus [5]
  inhibition (INH): 80%
Staphylococcus aureus [6]
  Activity: 6 log10CFU/ml
Escherichia coli
  MIC: 2 µg/mL
A549
  Activity: Non-Toxic
Staphylococcus aureus [7]
  Activity: Active
Staphylococcus aureus [8]
  MIC: 1 to 2 µg/mL
Staphylococcus aureus [9]
  Activity: Dose-dependent effect
Staphylococcus aureus [10]
  Activity: >2 log10CFU/ml
Staphylococcus aureus [11]
  Activity: >99%
[12]
  selectivity ratio: 94 to 97
Staphylococcus aureus [13]
  Activity: 2.05 log10CFU/ml
[14]
  selectivity ratio: 577
[15]
  selectivity ratio: 288
MDCK
  EC50: 188 µg/mL
